Source: ChEMBL document CHEMBL1143898, “Synthesis and study of antiviral and anti-radical properties of aminophenol derivatives” (Bioorg Med Chem Lett, 2008)
Calls of active or inactive are those of the source.

Experiments:
Human alphaherpesvirus 1 = assay: Antiviral activity against HSV1-induced cytopathic effect in human rhabdomyosarcoma cells assessed as suppression of viral replication; type: functional, organism-based
Outline: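 HSV-1 infected human rhabdomyosarcoma (RD) cell culture; cytopathic effect based method. Compound predissolved in 10% ethanol, then twofold dilutions made in maintenance medium 199. Criterion: reduction of virus titer relative to untreated infected control; concentrations suppressing virus replication by 50% and 90% calculated (EC50, EC90).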

[1] = test system: Peritoneal macrophage cell; assay: Inhibition of zymosan-stimulated ROS production in rat peritoneal macrophages; type: functional, cell-based
Outline: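 ROS generation measured by luminol-dependent chemiluminescence with and without compound; EC50 and EC90 taken as concentrations lowering luminescence intensity by 50% and 90%.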

[2] = Cytotoxicity against human rhabdomyosarcoma cells assessed as maximum non-toxic concentrations after 72 hrs; type: functional
Outline: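 Non-infected RD cell cultures exposed to compound for 72 h; maximum non-toxic concentration determined.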

SMILES	EC50 (Human alphaherpesvirus 1) [µM]	EC90 (Human alphaherpesvirus 1) [µM]	Activity [1]	Activity [2] [µM]	EC50 [1] [µM]
CC(=O)Nc1cc(C(C)(C)C)cc(C(C)(C)C)c1O	8.5	14.8	inactive	379.7	–
COc1c(NC(C)=O)cc(C(C)(C)C)cc1C(C)(C)C	798	1960	–	1444	–
CC(C)(C)c1cc(Nc2ccccc2)c(O)c(C(C)(C)C)c1	23	169	–	336.7	9.8
CC(C)(C)c1cc(N)c(O)c(C(C)(C)C)c1	87.3	288	–	113.2	0.06
CCCC(=O)Nc1cc(C(C)(C)C)cc(C(C)(C)C)c1O	8.6	14.1	inactive	686.2	–
CCC(=O)Nc1cc(C(C)(C)C)cc(C(C)(C)C)c1O	38.2	64.5	inactive	720.9	–
COc1c(Nc2ccccc2)cc(C(C)(C)C)cc1C(C)(C)C	255	624	inactive	722	–
